# ChEMBL document CHEMBL3425495, “Perturbation of the c-Myc-Max protein-protein interaction via synthetic α-helix mimetics” (J Med Chem, 2015)
# Molecular target: c-Myc/Max (Homo sapiens, UniProt P01106+P61244)
# Assay: Disruption of human recombinant c-Myc-Max(S)/DNA (unknown origin) binding assessed as complex level at 100 uM by electrophoretic mobility shift assay relative to control
# Type: protein-complex assay
# Procedure, shortened: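 Recombinant c-Myc 353–437 bHLH-ZIP with full-length Max(S), or Max(L) alone, from E. coli (His₆ removed by TEV), each 30 nM, with 30 nM HEX-labelled double-stranded oligonucleotide bearing a c-Myc site; buffer 1× PBS pH 7.3, 1 mM EDTA, 0.1% NP40, 5% glycerol, 1 mM DTT, 400 µg/mL BSA; complex level relative to DMSO control; three independent EMSAs.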
row,SMILES,Activity [%]
1,COC(=O)c1ccc(NC(=O)c2ccc([N+](=O)[O-])c(OC3Cc4ccccc4C3)c2)c(OCc2ccccc2)c1,78
2,COC(=O)c1ccc(NC(=O)c2ccc([N+](=O)[O-])c(OC3Cc4ccccc4C3)c2)c(OC2Cc3ccccc3C2)c1,100
3,CC(C)COc1cc(C(=O)Nc2ccc(C(=O)O)cc2OCc2ccccn2)ccc1[N+](=O)[O-],116
4,CC(C)COc1cc(C(=O)Nc2ccc(C(=O)O)cc2)ccc1[N+](=O)[O-],81
5,CC(C)COc1cc(C(=O)O)ccc1NC(=O)c1ccc([N+](=O)[O-])c(OCc2ccccn2)c1,100
6,CC(C)COc1cc(C(=O)O)ccc1NC(=O)c1ccc(N)c(OC2Cc3ccccc3C2)c1,87
7,COC(=O)c1ccc(NC(=O)c2ccc([N+](=O)[O-])c(OCc3cccc4ccccc34)c2)c(OC2Cc3ccccc3C2)c1,117
8,CC(C)COc1nc(C(=O)Nc2ccc(C(=O)O)nc2OCC(C)C)ccc1N,79
9,COC(=O)c1ccc(NC(=O)c2ccc([N+](=O)[O-])c(OC3Cc4ccccc4C3)c2)c(OCC(C)C)c1,90
10,COC(=O)c1ccc(NC(=O)c2ccc([N+](=O)[O-])c(OCc3ccccc3)c2)c(OCc2ccccc2)c1,85
11,COc1cc(C(=O)O)ccc1NC(=O)c1ccc([N+](=O)[O-])c(OC)c1,94
12,COC(=O)c1ccc(NC(=O)c2ccc([N+](=O)[O-])c(OCc3ccccc3)c2)c(OCC(C)C)c1,75
13,COC(=O)c1ccc(NC(=O)c2ccc([N+](=O)[O-])c(OC(C)C)c2)c(OC2Cc3ccccc3C2)c1,109
14,COC(=O)c1ccc(NC(=O)c2ccc([N+](=O)[O-])c(OC(C)C)c2)c(OCc2ccccc2)c1,73
15,O=C(O)c1ccc(NC(=O)c2ccc([N+](=O)[O-])cc2)cc1,87
16,COC(=O)c1ccc(NC(=O)c2ccc([N+](=O)[O-])c(OCc3cccc4ccccc34)c2)c(OCc2ccccc2)c1,88
17,CC(C)COc1cc(C(=O)O)ccc1NC(=O)c1ccc([N+](=O)[O-])c(OC2Cc3ccccc3C2)c1,65
18,CC(C)COc1cc(C(=O)O)ccc1NC(=O)c1ccc([N+](=O)[O-])cc1,90
19,COC(=O)c1ccc(NC(=O)c2ccc([N+](=O)[O-])c(OCc3cccc4ccccc34)c2)c(OCC(C)C)c1,109
20,COC(=O)c1ccc(NC(=O)c2ccc([N+](=O)[O-])c(OCc3ccccc3)c2)c(OC2Cc3ccccc3C2)c1,112
21,CC(C)COc1cc(C(=O)Nc2ccc(C(=O)O)cc2OCc2cccnc2)ccc1[N+](=O)[O-],75
22,CC(C)COc1cc(C(=O)Nc2ccc(C(=O)O)cc2OCc2ccncc2)ccc1[N+](=O)[O-],87

# The next lines start with the values.
row,Activity [%],SMILES
1,47,CC(C)Oc1cc(C(=O)O)ccc1NC(=O)c1ccc([N+](=O)[O-])c(OC(C)C)c1
2,70,COC(=O)c1ccc(NC(=O)c2ccc([N+](=O)[O-])c(OC(C)C)c2)c(OCC(C)C)c1
3,120,CC(C)COc1cc(C(=O)O)ccc1NC(=O)c1ccc([N+](=O)[O-])cc1OCC(C)C
4,112,COC(=O)c1ccc(NC(=O)c2ccc([N+](=O)[O-])c(OCC(C)C)c2)c(OCC(C)C)c1
5,99,CC(C)COc1cc(C(=O)N(CC(=O)O)CC(=O)O)ccc1NC(=O)c1ccc([N+](=O)[O-])c(OCC(C)C)c1
6,89,CC(C)COc1cc(C(=O)Nc2ccc(C(=O)O)cc2OCC(C)C)ccc1NC(=O)COCC(=O)O
7,97,CC(C)COc1cccc(C(=O)Nc2ccc(C(=O)O)cc2OCC(C)C)c1
8,105,CC(C)COc1cc(C(=O)Nc2ccc(C(=O)O)cc2OCC(C)C)ccc1N
9,99,CC(C)COc1cc(C(=O)Nc2ccc(C(=O)O)cc2OCC(C)C)ccc1NC(=O)C(=O)O
10,104,CC(C)COc1cc(C(=O)Nc2ccc(C(=O)O)cc2OCc2ccccc2)ccc1[N+](=O)[O-]
11,107,CC(C)COc1cc(C(=O)NCC(=O)O)ccc1NC(=O)c1ccc([N+](=O)[O-])c(OCC(C)C)c1
12,80,CC(C)COc1cc(NC(=O)c2ccc([N+](=O)[O-])c(OCC(C)C)c2)ccc1C(=O)O
